From ChEMBL document CHEMBL4024777, “Discovery of LY3104607: A Potent and Selective G Protein-Coupled Receptor 40 (GPR40) Agonist with Optimized Pharmacokinetic Properties to Support Once Daily Oral Treatment in Patients with Type 2 Diabetes Mellitus” (J Med Chem, 2018)
≈ marks a conversion by molar mass, not a printed value. Calls of active or inactive are those of the source. No cut-off for these calls is given here.

Columns and labels:
[1] = molecular target: T1, Free fatty acid receptor 1 (Homo sapiens, UniProt O14842); experiment: Agonist activity at human GPR40 receptor expressed in HEK293 cells assessed as increase in intracellular calcium flux after 2.5 hrs measured over 3 mins in presence of 0.1% serum albumin by calcium 4 dye-based FLIPR assay; assay type: functional, cell-based
[2] = molecular target: T2, Peroxisome proliferator-activated receptor alpha (Homo sapiens) (UniProt Q07869); experiment: Displacement of [3H]-agonist from human PPARalpha expressed in baculovirus infecetd Sf9 cells system up to 30 uM after 10 hrs in presence of DR2 by scintillation proximity assay
T2 sequence (whole entry): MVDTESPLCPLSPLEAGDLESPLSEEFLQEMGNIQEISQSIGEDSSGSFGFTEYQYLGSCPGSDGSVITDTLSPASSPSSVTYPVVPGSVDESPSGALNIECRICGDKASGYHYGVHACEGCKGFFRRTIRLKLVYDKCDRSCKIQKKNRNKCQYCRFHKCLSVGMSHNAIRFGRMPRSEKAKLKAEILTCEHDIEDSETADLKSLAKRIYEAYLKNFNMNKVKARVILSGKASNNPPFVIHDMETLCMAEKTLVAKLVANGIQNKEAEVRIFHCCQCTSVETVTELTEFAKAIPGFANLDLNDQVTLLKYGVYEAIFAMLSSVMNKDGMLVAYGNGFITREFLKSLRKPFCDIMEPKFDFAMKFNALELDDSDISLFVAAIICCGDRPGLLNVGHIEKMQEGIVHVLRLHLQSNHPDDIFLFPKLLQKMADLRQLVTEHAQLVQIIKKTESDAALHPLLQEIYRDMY
Summary of the method: (§1)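 PPAR alpha, delta and gamma binding and functional activity were each tested at concentrations up to 30 µM.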

3T3-L1 = experiment: Induction of adipogenesis in mouse 3T3L1 cells; assay type: functional, cell-based
Summary of the method: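 Adipogenesis was assessed in 3T3-L1 cells.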

[3] = molecular target: Free fatty acid receptor 1 (Rattus norvegicus, UniProt Q8K3T4); experiment: Agonist activity at rat PK-tagged GPR40 expressed in human U2OS cells assessed as EA-tagged beta-arrestin recruitment after 90 mins in presence of 1 % heat inactivated FBS by beta-galactosidase reporter gene assay; assay type: cell-based
Summary of the method: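 β-Arrestin recruitment used rat GPR40 in the presence of 1% FBS. EC50 and % maximal stimulation are reported with SEM and n.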

[4] = Protein binding in plasma (unknown origin) by equilibrium dialysis assay; assay type: ADME, cell-free; conditions: read-out: PPB
[5] = molecular target: T1, Free fatty acid receptor 1; experiment: Agonist activity at human PK-tagged GPR40 expressed in HEK293 cells assessed as EA-tagged beta-arrestin recruitment after 90 mins in presence of 1 % heat inactivated FBS by beta-galactosidase reporter gene assay; assay type: cell-based
[6] = molecular target: T3, Peroxisome proliferator-activated receptor delta (Homo sapiens) (UniProt Q03181); experiment: Displacement of [3H]-agonist from human PPARdelta expressed in baculovirus infecetd Sf9 cells system up to 30 uM after 10 hrs in presence of DR2 by scintillation proximity assay; summary of the method: as §1
T3 sequence (whole entry): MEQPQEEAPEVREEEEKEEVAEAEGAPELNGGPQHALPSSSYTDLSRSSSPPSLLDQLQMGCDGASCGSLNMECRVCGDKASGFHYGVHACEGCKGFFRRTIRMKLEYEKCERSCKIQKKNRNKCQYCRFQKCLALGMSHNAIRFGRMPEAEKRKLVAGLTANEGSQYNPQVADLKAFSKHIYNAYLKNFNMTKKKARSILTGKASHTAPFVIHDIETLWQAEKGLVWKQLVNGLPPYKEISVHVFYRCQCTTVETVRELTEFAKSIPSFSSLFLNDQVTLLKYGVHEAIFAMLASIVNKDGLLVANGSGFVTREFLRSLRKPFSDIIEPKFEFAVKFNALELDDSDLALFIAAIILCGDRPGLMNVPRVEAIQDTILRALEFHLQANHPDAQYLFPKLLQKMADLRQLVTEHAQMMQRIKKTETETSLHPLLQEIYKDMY

[7] = molecular target: T1, Free fatty acid receptor 1; experiment: Agonist activity at human PK-tagged GPR40 expressed in HEK293 cells assessed as EA-tagged beta-arrestin recruitment after 90 mins in presence of 1 % heat inactivated FBS by beta-galactosidase reporter gene assay relative to untreated control; assay type: cell-based
[8] = molecular target: T1, Free fatty acid receptor 1; experiment: Agonist activity at human GPR40 receptor expressed in HEK293 cells assessed as increase in intracellular calcium flux after 2.5 hrs measured over 3 mins by calcium 4 dye-based FLIPR assay relative to linoleic acid; assay type: functional, cell-based; set-up: Activity: concentration or dose not given beside the values
Summary of the method: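 Human GPR40 calcium flux was read on FLIPR. Percent stimulation is expressed against the response to 100 uM linoleic acid.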

[9] = molecular target: T1, Free fatty acid receptor 1; experiment: Competitive displacement of [3H]-TAK-875 from full length human recombinant GPR40 expressed in HEK293 cell membranes after 2 hrs by scintillation counting
Summary of the method: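 Binding was measured as competitive inhibition of [3H]-TAK875 (fasiglifam) binding to membranes from cells overexpressing recombinant human GPR40. Ki is reported with SEM and n.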

[10] = molecular target: T3, Peroxisome proliferator-activated receptor delta (Homo sapiens); experiment: Agonist activity at GAL4-fused human PPARdelta expressed in African green monkey CV1 cells up to 30 uM after 24 hrs by luciferase reporter gene assay; assay type: cell-based; summary of the method: as §1
[11] = molecular target: T4, Peroxisome proliferator-activated receptor gamma (Homo sapiens) (UniProt P37231); experiment: Agonist activity at […] human PPARgamma expressed in African green monkey CV1 cells up to 30 uM after 24 hrs by luciferase reporter gene assay; assay type: cell-based; summary of the method: as §1
T4 sequence (whole entry): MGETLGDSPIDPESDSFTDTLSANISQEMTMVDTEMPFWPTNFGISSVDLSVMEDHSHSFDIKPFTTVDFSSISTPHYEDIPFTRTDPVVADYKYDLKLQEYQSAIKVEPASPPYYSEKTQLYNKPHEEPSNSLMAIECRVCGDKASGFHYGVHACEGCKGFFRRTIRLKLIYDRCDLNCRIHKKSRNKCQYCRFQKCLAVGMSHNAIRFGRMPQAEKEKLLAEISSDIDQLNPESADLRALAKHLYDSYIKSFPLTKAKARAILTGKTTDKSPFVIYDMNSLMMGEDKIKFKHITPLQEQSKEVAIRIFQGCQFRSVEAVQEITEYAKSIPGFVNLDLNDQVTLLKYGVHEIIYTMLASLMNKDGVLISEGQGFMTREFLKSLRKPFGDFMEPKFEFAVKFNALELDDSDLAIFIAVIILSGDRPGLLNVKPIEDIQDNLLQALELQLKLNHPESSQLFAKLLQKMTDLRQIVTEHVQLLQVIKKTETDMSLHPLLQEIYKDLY

[12] = molecular target: Free fatty acid receptor 1 (Rattus norvegicus) (UniProt Q8K3T4); experiment: Agonist activity at rat PK-tagged GPR40 expressed in human U2OS cells assessed as EA-tagged beta-arrestin recruitment after 90 mins in presence of 1 % heat inactivated FBS by beta-galactosidase reporter gene assay relative to untreated control; assay type: cell-based
[13] = molecular target: T1, Free fatty acid receptor 1; experiment: Agonist activity at human GPR40 receptor expressed in HEK293 cells assessed as increase in intracellular calcium flux after 2.5 hrs measured over 3 mins by calcium 4 dye-based FLIPR assay; assay type: functional, cell-based
Summary of the method: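 Calcium flux was read by FLIPR in cells carrying recombinant human GPR40. Percent stimulation is relative to the response to 100 µM linoleic acid. EC50 is reported with SEM and n.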

[14] = molecular target: T4, Peroxisome proliferator-activated receptor gamma (Homo sapiens); experiment: Displacement of [3H]-agonist from human PPARgamma expressed in baculovirus infecetd Sf9 cells system up to 30 uM after 10 hrs in presence of DR2 by scintillation proximity assay; summary of the method: as §1
[15] = molecular target: T2, Peroxisome proliferator-activated receptor alpha (Homo sapiens); experiment: Agonist activity at GAL4-fused human PPARalpha expressed in African green monkey CV1 cells up to 30 uM after 24 hrs by luciferase reporter gene assay; assay type: cell-based; summary of the method: as §1
[16] = Metabolic stability in dog microsomes assessed as compound metabolized after 30 mins; assay type: ADME, Canis lupus familiaris, Microsome; conditions: read-out: Drug metabolism
Summary of the method: (§2)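 Compound incubated 30 min with liver microsomes from mouse, rat, dog or human. Percent of compound metabolized recorded, as mean (SEM, n).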

[17] = Intrinsic clearance in human microsomes; assay type: ADME, Microsome
[18] = Aqueous solubility of the compound at pH 7.4; assay type: physicochemical
Summary of the method: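 Solubility was measured by DMSO/aqueous precipitation at pH 7.4 and reported as the last soluble concentration.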

[19] = Metabolic stability in rat microsomes assessed as compound metabolized after 30 mins; assay type: ADME, Microsome; conditions: read-out: Drug metabolism; summary of the method: as §2
[20] = Drug metabolism in mouse hepatocytes assessed as glucuronidation; assay type: ADME, cell-based, Hepatocyte
[21] = Dissociation constant, pKa of the compound; assay type: physicochemical
[22] = Drug metabolism in rat hepatocytes assessed as glucuronidation; assay type: ADME, cell-based, Hepatocyte
[23] = Drug metabolism in rat hepatocytes assessed as oxidation; assay type: ADME, cell-based, Hepatocyte
[24] = Clearance in type 2 diabetes patient; assay type: ADME; conditions: human, in vivo
Rattus norvegicus [25] = experiment: Antidiabetic activity in Zucker fa/fa rat assessed as reduction in blood glucose AUC at 1 mg/kg, po administered for 1 day followed by OGTT at 1 hr after compound dosing and measured 60 mins post glucose challenge by oral glucose tolerance test; assay type: functional, organism-based
[26] = Drug metabolism in dog hepatocytes assessed as glucuronidation; assay type: ADME, cell-based, Canis lupus familiaris, Hepatocyte
[27] = Drug metabolism in dog hepatocytes assessed as O-dealkylation; assay type: ADME, cell-based, Canis lupus familiaris, Hepatocyte
[28] = Volume of distribution in type 2 diabetes patient; assay type: ADME; conditions: human, in vivo
[29] = Drug metabolism in rat hepatocytes assessed as O-dealkylation; assay type: ADME, cell-based, Hepatocyte
[30] = Drug metabolism in mouse hepatocytes assessed as O-dealkylation; assay type: ADME, cell-based, Hepatocyte
[31] = Drug metabolism in dog hepatocytes assessed as oxidation; assay type: ADME, cell-based, Canis lupus familiaris, Hepatocyte
Rattus norvegicus [32] = experiment: Antidiabetic activity in po dosed Zucker fa/fa rat assessed as reduction in blood glucose AUC administered daily for 21 days followed by OGTT at 1 hr after compound dosing and measured 60 mins post glucose challenge by oral glucose tolerance test; assay type: functional
[33] = Drug metabolism in mouse hepatocytes assessed as oxidation; assay type: ADME, cell-based, Hepatocyte

T1 sequence (O14842 whole entry): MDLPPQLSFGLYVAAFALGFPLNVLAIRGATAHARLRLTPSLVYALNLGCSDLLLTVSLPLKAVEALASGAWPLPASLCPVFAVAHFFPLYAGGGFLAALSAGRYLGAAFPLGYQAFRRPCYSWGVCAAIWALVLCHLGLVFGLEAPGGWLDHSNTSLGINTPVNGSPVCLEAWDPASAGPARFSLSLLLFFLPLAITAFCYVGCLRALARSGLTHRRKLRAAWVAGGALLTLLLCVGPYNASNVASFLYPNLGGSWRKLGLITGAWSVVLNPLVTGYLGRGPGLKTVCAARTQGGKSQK
Chain of Free fatty acid receptor 1 (Rattus norvegicus) (Q8K3T4 whole entry): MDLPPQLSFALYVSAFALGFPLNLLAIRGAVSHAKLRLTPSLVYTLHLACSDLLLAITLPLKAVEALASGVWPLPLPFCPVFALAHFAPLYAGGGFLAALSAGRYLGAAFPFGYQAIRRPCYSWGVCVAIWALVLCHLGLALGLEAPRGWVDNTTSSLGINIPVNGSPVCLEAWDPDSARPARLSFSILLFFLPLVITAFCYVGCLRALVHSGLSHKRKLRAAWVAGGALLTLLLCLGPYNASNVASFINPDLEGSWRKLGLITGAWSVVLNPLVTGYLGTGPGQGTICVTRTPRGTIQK
Chain of Free fatty acid receptor 1 (Rattus norvegicus, UniProt Q8K3T4) (Q8K3T4 whole entry): as above

SMILES | Activity [1] | Activity [2] | Activity (3T3-L1) | EC50 [3] [nM] | fraction unbound [4] | EC50 [5] [nM] | Activity [6] | %max [7] [%] | Activity [8] [%] | Ki [9] [nM] | Activity [10] | Activity [11] | %max [12] [%] | EC50 [13] [nM] | Activity [14] | Activity [15] | also measured
CC#C[C@@H](CC(=O)O)c1ccc(OCc2ccc3nc(-c4c(C)cc(OCCCS(C)(=O)=O)cc4C)nn3c2)cc1 | Active | inactive | inactive | 95 | < 0.01 | 1490 | inactive | 114 | 71 | 63 | inactive | inactive | 140 | 117 | inactive | inactive | 
CC#C[C@@H](CC(=O)O)c1ccc(OCc2ccc3nc(-c4ccc(OC(F)F)cc4)nn3c2)cc1 | Active | inactive | inactive | 98 | < 0.01 | 166 | inactive | 127 | 64 | 60 | inactive | inactive | 142 | 1 | inactive | inactive | 
CC#C[C@@H](CC(=O)O)c1ccc(OCc2ccc3nc(-c4ccc(C(C)C)cc4)nn3c2)cc1 | Active | inactive | inactive | 30 | < 0.01 | 67 | inactive | 154 | 65 | 32 | inactive | inactive | 123 | 2 | inactive | inactive | 
CC#C[C@@H](CC(=O)O)c1ccc(OCc2ccc3nc(-c4ccc(OCCC(C)(C)O)cc4)nn3c2)cc1 | Active | inactive | inactive | 68 | < 0.01 | 301 | inactive | 132 | 89 | 37 | inactive | inactive | 121 | 72 | inactive | inactive | 
CC#C[C@@H](CC(=O)O)c1ccc(OCc2ccc3nc(-c4ccc(C#N)cc4)nn3c2)cc1 | Active | inactive | inactive | 216 | < 0.01 | 443 | inactive | 124 | 65 | 35 | inactive | inactive | 125 | 9 | inactive | inactive | 
CC#C[C@@H](CC(=O)O)c1ccc(OCc2ccc3nc(-c4ccc(OCCOC)cc4)nn3c2)cc1 | Active | inactive | inactive | 562 | < 0.01 | 681 | inactive | 121 | 74 | 102 | inactive | inactive | 133 | 16 | inactive | inactive | 
CC#C[C@@H](CC(=O)O)c1ccc(OCc2ccc(CN3CCC4(C=Cc5ccccc54)CC3)cc2)cc1 [LY2881835] |  |  |  |  |  |  |  |  |  |  |  |  |  |  |  |  | metabolised at 0.5 h [16]: 65%; K [17]: 0.033 h⁻¹; solubility [18]: 61 to 80 µM (≈ 30 to 39.3 µg/mL); metabolised at 0.5 h [19]: 64%; Drug metabolism [20]: Metabolite_Detected; pKa [21]: 4.1 to 8.1; Drug metabolism [22]: Metabolite_Detected; Drug metabolism [23]: Metabolite_Detected; clearance [24]: 183 mL/min; Activity (Rattus norvegicus [25]): Active; Drug metabolism [26]: Metabolite_Detected; %max [8]: 62%; Drug metabolism [27]: Metabolite_Detected; Vd [28]: 111 L; Drug metabolism [29]: Metabolite_Detected; Drug metabolism [30]: Metabolite_Detected; Drug metabolism [31]: Metabolite_Detected; ED90 (Rattus norvegicus [32]): 1 mg/kg; Drug metabolism [33]: Metabolite_Detected
